pEC50, pIC50: −log10 of the molar value.
How the values were obtained:
[1] = Cytotoxicity against human THLE3 cells assessed as reduction in cell viability after 48 hrs by Alamar blue assay; format: cell-based
How it was run: (§1)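 Alamar Blue viability read-out. Human liver (THLE-3) and kidney (HEK 293) cells incubated with compound for 48 h. Tested in dose-response to derive CC50.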

[2] = Cytotoxicity against human HEK293 cells assessed as reduction in cell viability after 48 hrs by Alamar blue assay; format: cell-based; how it was run: as §1
[3] = molecular target: T1, Tyrosine-protein phosphatase non-receptor type 1 (Homo sapiens, UniProt P18031); experiment: Inhibition of human PTPN1 expressed in Escherichia coli Rosetta 2 (DE3) using pNPP as substrate after 45 mins by spectrophotometric method
T1 sequence (P18031 whole entry): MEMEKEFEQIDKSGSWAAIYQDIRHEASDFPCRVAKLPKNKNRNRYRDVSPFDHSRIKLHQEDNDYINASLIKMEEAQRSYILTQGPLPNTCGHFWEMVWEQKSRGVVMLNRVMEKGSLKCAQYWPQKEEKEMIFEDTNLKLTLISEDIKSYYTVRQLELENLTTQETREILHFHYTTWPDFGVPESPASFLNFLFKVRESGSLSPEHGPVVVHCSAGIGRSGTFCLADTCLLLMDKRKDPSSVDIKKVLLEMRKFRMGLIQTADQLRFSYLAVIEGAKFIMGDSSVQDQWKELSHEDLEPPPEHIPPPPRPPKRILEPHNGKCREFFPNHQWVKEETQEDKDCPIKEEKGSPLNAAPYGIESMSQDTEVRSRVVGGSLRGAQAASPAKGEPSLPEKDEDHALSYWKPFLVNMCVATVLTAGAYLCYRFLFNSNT

[4] = molecular target: T2, E. coli GroEL/ES (Escherichia coli, UniProt P0A6F5); experiment: Inhibition of Escherichia coli GroEL expressed in Escherichia coliDH5alpha/Escherichia coli GroES expressed in Escherichia coli BL21 (DE3) assessed as reduction in GroEL/GroES-mediated denatured pig heart mitochondrial MDH refolding by measuring MDH enzyme activity using sodium mesoxalate as substrate after 20 to 40 mins by spectrometric analysis
T2 sequence (P0A6F5 whole entry, looked up): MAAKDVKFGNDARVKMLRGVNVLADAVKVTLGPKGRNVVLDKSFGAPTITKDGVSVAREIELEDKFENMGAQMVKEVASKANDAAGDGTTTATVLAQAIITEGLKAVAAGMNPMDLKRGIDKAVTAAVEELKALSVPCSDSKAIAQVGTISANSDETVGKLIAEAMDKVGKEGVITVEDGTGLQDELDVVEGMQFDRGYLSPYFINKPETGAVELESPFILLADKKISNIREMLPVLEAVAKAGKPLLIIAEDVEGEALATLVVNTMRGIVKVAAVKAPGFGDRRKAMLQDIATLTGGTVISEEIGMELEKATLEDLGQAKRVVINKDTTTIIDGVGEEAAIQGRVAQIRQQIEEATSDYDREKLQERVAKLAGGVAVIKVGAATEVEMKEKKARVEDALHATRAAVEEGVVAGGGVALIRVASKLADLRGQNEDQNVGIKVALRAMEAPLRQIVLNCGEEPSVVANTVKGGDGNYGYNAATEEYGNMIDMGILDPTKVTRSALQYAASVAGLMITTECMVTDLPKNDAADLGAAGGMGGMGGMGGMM

[5] = molecular target: HSP60/HSP10 (Homo sapiens, UniProt P10809); experiment: Inhibition of human HSP60 expressed in Escherichia coli Rosetta 2(DE3)/human HSP10 expressed in Escherichia coli Rosetta 2(DE3) pLysS cells assessed as reduction in HSP60/HSP10-mediated denatured pig heart mitochondrial MDH refolding by measuring MDH enzyme activity using sodium mesoxalate as substrate after 40 to 60 mins by spectrometric analysis
Sequence of HSP60/HSP10 (P10809 whole entry): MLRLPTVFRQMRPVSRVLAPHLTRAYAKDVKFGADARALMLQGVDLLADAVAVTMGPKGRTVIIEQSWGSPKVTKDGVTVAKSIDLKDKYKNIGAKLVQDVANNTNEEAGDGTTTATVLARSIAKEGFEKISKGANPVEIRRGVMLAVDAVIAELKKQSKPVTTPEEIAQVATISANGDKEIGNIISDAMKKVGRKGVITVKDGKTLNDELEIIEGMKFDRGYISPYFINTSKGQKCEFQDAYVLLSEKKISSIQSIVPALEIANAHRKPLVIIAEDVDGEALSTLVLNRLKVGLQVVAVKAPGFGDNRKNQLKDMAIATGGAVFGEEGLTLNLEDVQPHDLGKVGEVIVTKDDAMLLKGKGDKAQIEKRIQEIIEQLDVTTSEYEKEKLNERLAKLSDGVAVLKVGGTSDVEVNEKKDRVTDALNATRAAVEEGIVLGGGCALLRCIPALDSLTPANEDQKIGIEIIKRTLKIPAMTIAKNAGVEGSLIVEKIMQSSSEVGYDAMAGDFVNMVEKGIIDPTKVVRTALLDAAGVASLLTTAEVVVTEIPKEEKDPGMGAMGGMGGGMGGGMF
Sequence of HSP60/HSP10 (P61604 whole entry, further chain): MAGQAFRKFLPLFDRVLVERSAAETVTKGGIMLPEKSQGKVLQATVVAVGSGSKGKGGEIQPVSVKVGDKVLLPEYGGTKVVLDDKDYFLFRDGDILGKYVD

[6] = molecular target: T3, Tyrosine-protein phosphatase non-receptor type 2 (Homo sapiens, UniProt P17706); experiment: Inhibition of human PTPN2 expressed in Escherichia coli Rosetta 2 (DE3) using pNPP as substrate after 45 mins by spectrophotometric method
T3 sequence (P17706 whole entry): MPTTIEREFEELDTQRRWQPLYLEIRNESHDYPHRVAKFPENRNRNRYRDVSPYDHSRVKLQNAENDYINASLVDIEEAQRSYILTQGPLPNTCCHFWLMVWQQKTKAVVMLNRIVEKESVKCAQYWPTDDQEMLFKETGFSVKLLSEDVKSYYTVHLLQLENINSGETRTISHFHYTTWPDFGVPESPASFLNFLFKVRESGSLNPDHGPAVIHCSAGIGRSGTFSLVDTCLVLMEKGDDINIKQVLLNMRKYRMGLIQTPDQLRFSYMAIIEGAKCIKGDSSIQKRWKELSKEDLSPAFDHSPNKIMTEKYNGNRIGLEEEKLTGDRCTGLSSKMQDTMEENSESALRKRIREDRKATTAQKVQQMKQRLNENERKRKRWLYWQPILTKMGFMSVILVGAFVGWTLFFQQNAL

[7] = molecular target: T2, E. coli GroEL/ES; experiment: Inhibition of Escherichia coli GroEL expressed in Escherichia coli DH5alpha/Escherichia coli GroES expressed in Escherichia coli BL21 (DE3) assessed as reduction in GroEL/GroES-mediated denatured rhodanese refolding by measuring rhodanese enzyme activity after 45 mins by Fe(SCN)3 dye based spectrometric analysis
[8] = molecular target: T4, Malate dehydrogenase, mitochondrial (Sus scrofa, UniProt P00346); experiment: Inhibition of refolded pig heart mitochondrial MDH preincubated with Escherichia coli GroEL/GroES for 45 mins using sodium mesoxalate as substrate followed by compound addition and measured after 20 to 30 mins by spectrometric analysis
T4 sequence (P00346 whole entry): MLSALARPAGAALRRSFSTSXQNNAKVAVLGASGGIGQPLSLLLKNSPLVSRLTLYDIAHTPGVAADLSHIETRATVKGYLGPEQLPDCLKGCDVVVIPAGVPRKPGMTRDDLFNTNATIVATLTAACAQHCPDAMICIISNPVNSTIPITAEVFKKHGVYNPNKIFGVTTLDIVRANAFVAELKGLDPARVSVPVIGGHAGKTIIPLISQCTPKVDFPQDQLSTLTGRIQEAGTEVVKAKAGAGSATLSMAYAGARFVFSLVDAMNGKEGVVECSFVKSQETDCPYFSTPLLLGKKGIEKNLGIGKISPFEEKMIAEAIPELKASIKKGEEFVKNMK

[9] = test system: Mycobacterium tuberculosis; experiment: Antitubercular activity against Mycobacterium tuberculosis H37Rv after 5 days at 200 uM relative to control; format: functional; conditions: 120 h
How it was run: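 M. tuberculosis grown in liquid culture with compound at a fixed 200 μM for 5 days. Growth inhibition expressed as percent of control.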

[10] = molecular target: T5, Phosphotyrosine protein phosphatase (Mycobacterium tuberculosis, UniProt A0A045ISB3); experiment: Inhibition of Mycobacterium tuberculosis His-tagged PtpB expressed in Escherichia coli Rosetta 2 (DE3) using pNPP as substrate after 30 mins by spectrophotometric method
T5 sequence (A0A045ISB3 whole entry): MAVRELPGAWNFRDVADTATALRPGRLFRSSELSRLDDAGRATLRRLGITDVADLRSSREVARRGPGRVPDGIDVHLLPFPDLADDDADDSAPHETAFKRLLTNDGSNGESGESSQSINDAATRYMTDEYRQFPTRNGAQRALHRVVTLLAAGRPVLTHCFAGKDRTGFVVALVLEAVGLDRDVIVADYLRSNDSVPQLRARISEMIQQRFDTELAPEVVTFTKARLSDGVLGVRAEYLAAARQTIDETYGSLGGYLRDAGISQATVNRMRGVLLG

[11] = molecular target: T6, Tyrosine-protein phosphatase non-receptor type 5 (Homo sapiens, UniProt P54829); experiment: Inhibition of human PTPN5 expressed in Escherichia coli Rosetta 2 (DE3) using pNPP as substrate after 45 mins by spectrophotometric method
T6 sequence (P54829 whole entry): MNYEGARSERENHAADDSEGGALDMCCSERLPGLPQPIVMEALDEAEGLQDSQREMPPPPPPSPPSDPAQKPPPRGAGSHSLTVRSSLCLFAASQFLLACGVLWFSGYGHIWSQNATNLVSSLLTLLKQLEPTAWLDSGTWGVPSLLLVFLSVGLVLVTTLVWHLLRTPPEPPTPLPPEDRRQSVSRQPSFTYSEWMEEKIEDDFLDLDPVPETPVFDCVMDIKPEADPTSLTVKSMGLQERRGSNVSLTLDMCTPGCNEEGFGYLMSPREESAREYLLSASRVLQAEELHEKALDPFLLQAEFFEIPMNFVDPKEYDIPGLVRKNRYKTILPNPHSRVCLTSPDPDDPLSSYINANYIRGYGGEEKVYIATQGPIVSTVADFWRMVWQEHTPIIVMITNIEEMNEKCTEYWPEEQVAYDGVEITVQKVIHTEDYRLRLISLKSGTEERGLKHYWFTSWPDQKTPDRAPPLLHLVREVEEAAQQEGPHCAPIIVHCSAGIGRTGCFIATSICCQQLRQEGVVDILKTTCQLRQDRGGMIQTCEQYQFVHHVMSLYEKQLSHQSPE

[12] = Inhibition of refolded rhodanese (unknown origin) preincubated with Escherichia coli GroEL/GroES for 60 mins by measuring rhodanese enzyme activity followed by compound addition by Fe(SCN)3 dye based spectrometric analysis; design: species or system Homo sapiens
[13] = test system: Mycobacterium tuberculosis; experiment: Antitubercular activity against Mycobacterium tuberculosis H37Rv after 5 days; format: functional, organism-based; conditions: 120 h

| Structure (SMILES) | CC50 at 48 h [1] | CC50 at 48 h [2] | pIC50 [3] | pIC50 [4] | pIC50 [5] | pIC50 [6] | pIC50 [7] | pIC50 [8] | inhibition at 200 µM [9] | pIC50 [10] | pIC50 [11] | pIC50 [12] | pEC50 [13] |
| --- | --- | --- | --- | --- | --- | --- | --- | --- | --- | --- | --- | --- | --- |
| O=S(=O)(Nc1ccc2oc(-c3ccccc3)nc2c1)c1cccs1 | 35 µM | 97 µM | < 4.00 | < 4.00 | 4.05 | 4.06 | 3.67 | < 4.20 | 68% | 4.09 | 4.07 | < 4.00 | < 3.70 |
| O=S(=O)(Nc1ccc(-c2nc3ccccc3o2)cc1)c1ccc(C(F)(F)F)cc1 | 71 µM | 94 µM | 4.46 | 4.11 | 4.30 | 4.42 | 3.80 | < 4.20 | 78% | 4.28 | 4.41 | < 4.00 | 3.79 |
| O=S(=O)(Nc1ccc(-c2nc3ccccc3o2)cc1)c1ccc(Cl)s1 | 85 µM | > 100 µM | 4.20 | 4.28 | 4.51 | 4.14 | 3.81 | < 4.20 | 70% | 4.49 | 4.19 | < 4.00 | 3.73 |
| O=S(=O)(Nc1ccc2oc(-c3ccccc3)nc2c1)c1cccc(C(F)(F)F)c1 | 58 µM | > 100 µM | 4.08 | 4.02 | < 4.00 | 4.12 | 3.74 | < 4.20 | 41% | 4.11 | 4.35 | < 4.00 |  |
| COc1ccccc1S(=O)(=O)Nc1ccc2oc(-c3ccccc3)nc2c1 | 29 µM | 41 µM | 4.43 | 4.07 | < 4.00 | 4.47 | 4.05 | < 4.20 | 3% | 4.17 | 4.42 | < 4.00 |  |
| O=S(=O)(Nc1ccc2oc(-c3ccccc3)nc2c1)c1ccc(Cl)c(C(F)(F)F)c1 | 47 µM | 66 µM | 4.40 | 4.04 | < 4.00 | 4.47 | 3.88 | < 4.20 | 0% | 4.40 | 4.55 | < 4.00 |  |
| O=S(=O)(Nc1ccc2oc(-c3ccccc3)nc2c1)c1ccccc1F | 53 µM | 72 µM | 4.23 | < 4.00 | < 4.00 | 4.16 | 3.77 | < 4.20 | 12% | 4.10 | 4.36 | < 4.00 |  |
| O=[N+]([O-])c1cc(S(=O)(=O)Nc2ccc3oc(-c4ccccc4)nc3c2)ccc1Cl | 25 µM | 90 µM | 4.46 | 4.80 | 4.77 | 4.40 | 4.74 | < 4.20 | 1% | 4.48 | 4.49 | < 4.00 |  |
| O=S(=O)(Nc1ccc2oc(-c3ccccc3)nc2c1)c1ccc(F)cc1 | 38 µM | 68 µM | 4.11 | < 4.00 | < 4.00 | 4.21 | 3.71 | < 4.20 | 47% | 4.07 | 4.39 | < 4.00 |  |

Reference: ChEMBL document CHEMBL4387722
